Kir21 inh = Kir2.1 (mouse) channel inhibition; B-score at 10 µM; HEK293-Kir2.1, FluxOR thallium flux fluorescence; hits give low values; 310,000 compounds, 0.85% hits; P35561;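 active means fluorescence ratio B-score at or below minus 3 SD of library scores, with starting-brightness B-score within 2 SD, cut at about -4.2 in these data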;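 further: channel flux triggered by added potassium and thallium sulfate stimulus; B-score of peak minus minimum fluorescence over baseline after thallium stimulus; more negative B-score means stronger Kir2.1 block with less thallium influx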
KCNQ1 inh = inhibitors of human KCNQ1 potassium channel; P51787; 310,000 compounds, 1.3% hits; B-score at 10 µM; CHO-K1 KCNQ1, FluxOR thallium flux fluorescence; hits give high values;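 active means compounds whose thallium flux B-score, printed positive for inhibition, exceeds three library SD while starting fluorescence stays within three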;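 further: channel opened by potassium depolarization with thallium stimulus after 20 min compound exposure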
Target sequence (P51787 whole entry, looked up): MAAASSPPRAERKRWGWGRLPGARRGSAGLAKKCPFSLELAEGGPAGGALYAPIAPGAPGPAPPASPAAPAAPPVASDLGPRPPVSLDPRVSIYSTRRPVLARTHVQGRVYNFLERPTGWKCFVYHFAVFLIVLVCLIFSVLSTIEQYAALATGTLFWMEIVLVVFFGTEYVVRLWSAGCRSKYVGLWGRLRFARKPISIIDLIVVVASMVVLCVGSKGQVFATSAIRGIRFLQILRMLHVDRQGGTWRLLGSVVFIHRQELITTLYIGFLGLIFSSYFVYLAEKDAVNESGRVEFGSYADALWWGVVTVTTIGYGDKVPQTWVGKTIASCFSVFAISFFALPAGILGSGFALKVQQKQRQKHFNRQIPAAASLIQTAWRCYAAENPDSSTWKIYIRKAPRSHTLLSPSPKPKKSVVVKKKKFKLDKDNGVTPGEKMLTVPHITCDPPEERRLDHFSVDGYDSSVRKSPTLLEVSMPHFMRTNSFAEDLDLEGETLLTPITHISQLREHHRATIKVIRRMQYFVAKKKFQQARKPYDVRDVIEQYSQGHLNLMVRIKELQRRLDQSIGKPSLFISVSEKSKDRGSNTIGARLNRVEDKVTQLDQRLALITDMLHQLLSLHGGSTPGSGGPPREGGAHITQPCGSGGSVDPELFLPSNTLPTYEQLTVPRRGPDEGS
hERG rescue = hERG (human) protection from proarrhythmic block; Q12809; CHO-hERG, FluxOR thallium flux, dofetilide IC70 present; activation (rescue from dofetilide block), less the hit threshold, % at 10 µM; 310,000 compounds, 0.51% hits; AID 1511;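 active means activation above the mean of controls blocked by dofetilide plus 5 SD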;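 further: thallium influx through hERG after potassium depolarization seen as dye fluorescence rise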
KCNQ1 pot = human KCNQ1 channel potentiation or activation | P51787 | CHO-K1 KCNQ1, thallium flux FluxOR fluorescence; hits give high values | B-score at 10 µM | 310,000 compounds, 0.35% hits | AID 2648;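 active means fluorescence ratio B-score, a plate-corrected score, at least three library SD, with initial intensity B-score within 5 SD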
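Doses: Single concentration per compound, DMSO matched to controls | Test system: KCNQ1-transfected CHO-K1 cells | Timing: 90 min dye loading and 20 min compound exposure, both at room temperature | Measured by: Kinetic FluxOR thallium fluorescence, 10-s 1-Hz baseline, 110-s post-stimulus read | Medium: Assay buffer with matched DMSO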
KCNK3 inh = human KCNK3 channel inhibition, primary screen. O14649. CHO-KCNK3 thallium flux, FluxOR fluorescence; hits give low values. B-score at 10 µM. 340,000 compounds, 0.84% hits. AID 602410;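 active means B-score under library mean minus 4 SD, starting fluorescence ratio at most library mean plus 5 SD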;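 further: more negative B-score means stronger inhibition of thallium flux through KCNK3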
KCNK9 inh = inhibitors of human KCNK9 two-pore domain potassium channel; Q9NPC2; HEK293 KCNK9, FluxOR thallium flux fluorescence; hits give low values; B-score at 10 µM; 310,000 compounds, 1.2% hits;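 active means ratio B-score over 3 SD below the library mean, with starting fluorescence within 5 SD of its mean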;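 further: negative B-score means less thallium flux so channel inhibition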
Hits are given with their value; . = inactive; / = no result given. In the library only some 3.7% were active in any assay of this set; here they are far more common.

SMILES	Kir21 inh	KCNQ1 inh	hERG rescue	KCNQ1 pot	KCNK3 inh	KCNK9 inh
CN(c1ccccc1)S(=O)(=O)c1ccc(Cl)c(C(=O)Nc2ccc(-c3nc4ccccc4[nH]3)cc2)c1	.	.	.	.	.	.
CN(Cc1cccnc1)C(=O)c1ccc(Cl)c(NS(=O)(=O)c2ccc(F)cc2)c1	/	/	/	/	.	/
CC(C)(C)NC(=O)COc1ccc(-c2ccccc2)cc1	.	.	.	.	.	-7.7
O=C(CSc1ccc(-c2ccncc2)nn1)N1CCCCC1	.	.	.	.	.	.
Cc1ccc(C(=O)NCCSCc2ccccc2)cc1[N+](=O)[O-]	.	.	.	.	.	.
CC(=O)Nc1ccc(S(=O)(=O)N2CCN(c3nc(NC4CCCC4)c4ccccc4n3)CC2)cc1	.	6	.	.	.	.
CC(C)c1ccc(OCC(=O)NC2CCCC2)cc1	.	.	.	.	.	.
O=C(CC(=O)NC1CCCCC1)N/N=C/c1ccccc1[N+](=O)[O-]	.	.	.	.	.	.
Cc1ccc(C2=CC(C)(c3ccc(C)cc3)Nc3nc(C(F)(F)F)nn32)cc1 (stereo unspecified)	.	.	.	.	.	-8.01
CCOC(=O)c1c(C)[nH]c(C)c1C(=O)CSc1nc2ccccc2n1CC	-5.3	.	.	.	.	.
O=C(Nc1nnc(-c2ccc3c(c2)CCCC3)o1)c1ccccc1Cl	.	.	.	12	.	.
CN(CCc1ccccn1)C(=O)c1cc(COc2ccc(F)cc2F)on1	.	.	.	.	.	.
COc1ccccc1OCC(=O)NC1CCCc2ccccc21 (stereo unspecified)	-4.88	.	.	.	.	.
CCN(CCn1cccn1)C(=O)c1cccc(OC2CCN(S(C)(=O)=O)CC2)c1	.	.	.	.	.	.
Cc1ccc(C(=O)/C=C\NCc2ccccc2)cc1	.	.	.	.	.	.
CCN(CC)C(=O)Oc1nnc(SC(C)C)n1-c1ccc(Cl)c(Cl)c1	.	.	.	.	.	.
Cc1cc(Cl)c2oc(C(=O)N3CCN(c4ccncc4)CC3)c(C)c2c1	-5.1	.	.	.	.	.
S=C(NCCSCc1ccc(Cl)cc1)Nc1ccccc1	.	.	.	.	.	.
Cc1cnc(=O)[nH]c1SCc1ccc([N+](=O)[O-])cc1	.	.	.	.	.	-7.26
COc1ccc(C2(c3ccc(OC)cc3)NC(=O)N(CC(=O)Nc3ccc(OC(F)F)cc3)C2=O)cc1	.	9	.	.	.	.
CCN(CC)S(=O)(=O)c1ccc(/C=C/C(=O)OCC(=O)NNC(=O)c2ccc(OC)cc2)cc1	/	/	/	/	.	/
O=C1C=CC(=O)N1CCNc1ncc(C(F)(F)F)cc1Cl	-5.7	.	.	18	.	.
Cc1nn(-c2ccc(Cl)cc2)c2sc(C(=O)c3c(N)n(C)c(=O)n(C)c3=O)cc12	.	.	24	.	.	.
Cc1ccc(NC(=O)O/N=C/c2c(C)nn(C(C)(C)C)c2C)cc1Cl	.	.	.	.	.	.
CCOc1ccc(-c2csc(/C(C#N)=C\c3ccc(O)c([N+](=O)[O-])c3)n2)cc1	.	6	.	.	.	.
SMILES	Kir21 inh	KCNQ1 inh	hERG rescue	KCNQ1 pot	KCNK3 inh	KCNK9 inh
Cc1ccccc1OCc1nc2ccccc2c(=O)n1/N=C/c1cn[nH]c1-c1ccccc1	.	.	.	.	.	.
CCOc1cc(CNCc2ccncc2)cc(Br)c1OCc1ccccc1F	-8	.	.	.	.	.
O=C1c2ccncc2C(=O)N1Cc1cccc(Cl)c1	.	.	.	.	.	.
CCOc1ccc2[nH]c(=O)c(CN(Cc3nnnn3Cc3ccco3)C3CCCCC3)cc2c1	.	.	.	.	-9.95	.
COc1ccc(NC(=S)N(CCN2CCOCC2)Cc2cc3cc4c(cc3[nH]c2=O)OCO4)cc1	.	.	.	.	/	.
CCC1c2ccc(C)n2CCN1C(=O)Nc1ccccc1C(=O)OC (stereo unspecified)	.	.	.	.	.	-7
COc1ccc(CN2CCC(N(CCc3ccccc3)Cc3ccccc3)CC2)c(OC)c1	-4.67	.	.	.	.	.
Cc1ccc(C)c(N2CCN(CCCNC(=O)Cn3cc4c(n3)CCC(C)C4)CC2)c1 (stereo unspecified)	-4.73	.	.	.	.	.
